Test results published in the EternaBench riboswitch data.

Test system: MS2 coat protein
Assay: apparent Kd, MS2 coat protein; higher = weaker binding; RNA-MaP array; FMN 200 µM where present
Summary of the method: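 On Illumina sequencing-chip clusters, designs were transcribed by stalled E. coli RNA polymerase and titrated with SNAP-549-labelled MS2 coat protein (0.7 or 1.5 nM, doubling to 3 µM), without and then with constant ligand, in 100 mM Tris-HCl pH 7.5, 80 mM KCl, 4 mM MgCl2, BSA, DTT, yeast tRNA and Tween-20. Apparent Kd is the median of filtered per-cluster curve fits to green signal normalised to red-channel RNA signal and control-cluster median Fmax.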

[1] = designed as: ON switch for flavin mononucleotide, no ligand
[2] = ligand present: flavin mononucleotide, designed as: ON switch for flavin mononucleotide
[3] = designed as: OFF switch for flavin mononucleotide, no ligand
[4] = ligand present: flavin mononucleotide, designed as: OFF switch for flavin mononucleotide

Sequence	apparent Kd [1] [nM]	apparent Kd [2] [nM]	apparent Kd [3] [nM]	apparent Kd [4] [nM]
CCGGUGGCGCUAGUGGUGACUGCACAGGAUAUAGCGCUCACAUGAGGAUCACCCAUGUAAGGACGCUAGAAGGGUGAAAGUAUA	59.9	19.9		
CCCUCACAUGAGGAUCACCCAUGUUAGGAUAUCUACCAGGAGCUUUGAAUUGCCCAACGGAGAAGGAACGUGCA			16.9	17.4
AGGAAACAUGAGGAUCACCCAUGUAAAAGGUGGUUAGGAUAUGCGAAAAGAAAAAGAAAAGCAGAAGGGACAAGAA	487	485		
UGAUAGGACAGAGGAUAUACGGAUAGGAUCUACUAUCUUCCUCAAAUAACAUGAGGAUCACCCAUGUAGAAGGCUGUCCUAUCU			126	887
UAUCAAUUUAUGGGUUUAGAUUAUGAGGAUAUCAUUUUUUUAUACAUGAGGAUCACCCAUGUUACUGAGAAGGCAUAAUUAAUA	17.4	6.21		
CUCGGACAUGAGGAUCACCCAUGUGAGGAUAUGGCGCUAUCGUCAUUAGACGAUUGCGCCAGAAGGCACAAAUG			85.2	268
AUGCUCAGAGGAUAUACAUGAGGAUCACCCAUGUGUUACCGAGGAGUACGGUCGUCACGUAGAAGGCUGGGUAA			17.9	58.8
GAGCUCAAGCAGAAGGCCAUAUGUCAAUCGACAUGAGGAUCACCCAUGUAUGAGCUCGGCGUCGUGGAGGAUAUGCAGGCUCUA	351	17.6		
UACCGCCGCACGGACGCGUUGAGUCAGGAUAUACAUGAGGAUCACCCAUGUGAAGGCCGGCUCAUGUAGAAGGGACAAGCGUUG			6.2	7.14
GAGCGGGAAACAUGAGGAUCACCCAUGUAAAAAAUCCUCAAGUAGGAUAUGCGAAAAAAAAAAAAGCAGAAGGGCUACCCGGUC			58.3	72.7
AAAAAAAAAGUCGAGGAUAUCCACAUGGCUACAUGAGGAUCACCCAUGUGAAGAAAAGCACAUGAGGAGAAGGCGACAAAAAAAAA	28.1	13.7		
UCGUUGUCAGGAUAUCGUUAAUUUAAUUGUUUGUAUUAGUUCGAGAAGGGACAUGAGGAUCACCCAUGUUUGUU			57.2	154
ACAUGAGGAUCACCCAUGUUGAAUUAGGAUAUUUGACUGCACAUGAGGUUCACCCAUGUUCUACCGGAGAAGGGAUUAAUAAUU	129	132		
AGAAACUACGAGAAGGACAUGUGGUCCUUCAGUAACAUGAGGAUCACCCAUGUAGGAUAUCGUAGUUUCAGGAUCGUGAGAUCA			150	19.1
UCGUGGUCAGGAUAUACAUGAGGAUCACCCAUGUAAAAGAGCAUUAAGGAGAGACUACGUAGAAGGGACAAAUU			51.6	47.2
GCACGACAUGUAGGAUAUCGAGCGCCGAGCGCUCGAGAAGGACAUGAGGAUCACCCAUGUAUUCCGAGUGAGUCAGGUCGUGCA			17.5	23.4
GGAAAUUAGCAAGGAUAUCGGCUCACUAUAACUUUAUGCCCUAGGACAUGAGGAUCACCCAUGUACGAGAAGGUGCUAACUACA			28.9	30.7
GUAGGGUCAGGAUAUACGGGCGGGAGGAUGUAUUGUAGUUGGUAGAAGGGACAUGAGGAUCACCCAUGUGAGAA			34.3	30.5
UGCAUGUUAGGAUAUGUUGUUGCGGGCGUACGCUCUCGACCACAGAAGGAACAUGAGGAUCACCCAUGUACCUC			20.3	88.8
CGAUAGGACAGAGGAUAUACACAUGAGGAUCACCCAUGUGAUUUCAGCGCGAAAGCGCCAAACAUGUAGAAGGCUGUCCUAUCG			25.9	10.6
UUCGCUAAGGUGUAGCGAGACAUGCAAGAAGGGUGAAGAACAUGAGGAUCACCCAUGUAGACGGUACAGGAUAUUGAUUGACGA	128	89.3		
CGCAACAUACAGAAGGAGUAAAUUAGAAGUGUACUAGGAUAUGUAAACAUGAGGAUCACCCAUGUCGAAUGUGUUAUAGUUGCG			8.24	8.53
UGUCGGAGCAGAGGAUAUCACAUGAGGAUCACCCAUGUAUGAACCAAUAGCUGGAAACAGCAAUGUAAGAAGGCUGCUCCGACA			5.64	9.62
ACUAUACGAGGAUAUACUGACGGGCCUCGGGCGUCCCUGAGACAUGAGGAUCACCCAUGUAGAAGGCGUAUACU			38.4	216
CGUAGUUGGUAAGGAUAUCCUACACUGUUCUGACCCGUGCAAGCUACAUGAGGAUCACCCAUGUGGGAGAAGGUGCGUCAACGC			18.4	19.6
GAUCCACAUGAGGAUCACCCAUGUGAGGAUAUGAUACUAUGUACUUCGGUACAUAGUAUCAGAAGGCACAGGUC			51.4	160
GGAAGACAAAGUCUUCCAUUACGAACAUGAGGAUCACCCAUGUAGGAUAUGCUACUCAAAGAGUAGCAGAAGGACAUGUGUCUU			27.4	120
UGGACCGAGCUGUCGGUUGACUCUUAGGAUAUGACAUGAGGAUCACCCAUGUGGGAUCUAAAUUGUCAGAAGGAGGGUUCUGGG			283	51.4
